Compound activity (PubChem BioAssay)
TbMetRS inhib: T. brucei MetRS inhibitors, primary screen, biochemical, luminescence; methionyl-tRNA synthetase (Trypanosoma brucei brucei); purified T. brucei MetRS, ATP depletion, Kinase-Glo luminescence; inhibition, % at 11.9 µM; actives 0.4% (n = 360,000);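 active means inhibition above a per-plate cutoff of the control wells' mean inhibition plus 3 SD, cut at about 5.5% in these data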
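technique = Kinase-Glo luminescence, ATP depletion format | system = purified MetRS (methionyl-tRNA synthetase) enzyme from Trypanosoma brucei | timing = 15 min preincubation, 2 h reaction, all 25 °C | evaluation = percent inhibition versus plate control medians | dosing = single dose, 11.9 µM final nominal, 0.9% final DMSO | also added = substrates ATP, L-methionine and bulk Escherichia coli tRNA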
EBV gp42 block: Epstein-Barr virus gp42 inhibitors, primary screen, biochemical, uHTS, fluorescence polarization; Fluorescence polarization binding assay, mP read-out; inhibition, % (tested at 21.74 µM); actives 0.42% (n = 220,000); in the data active means inhibition above about 50%
Target sequence (Q1HVG2 whole entry, looked up): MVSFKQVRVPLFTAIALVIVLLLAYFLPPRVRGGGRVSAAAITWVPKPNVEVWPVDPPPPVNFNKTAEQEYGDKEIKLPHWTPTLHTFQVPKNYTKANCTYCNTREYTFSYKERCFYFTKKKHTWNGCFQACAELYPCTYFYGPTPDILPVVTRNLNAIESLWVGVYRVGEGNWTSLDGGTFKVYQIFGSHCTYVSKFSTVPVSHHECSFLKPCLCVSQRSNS
CHOP inhibitor: inhibitors of CHOP promoter induction, primary screen, cell-based, unfolded protein response, luciferase reporter; AID 2732, 2010; actives 3.8% (n = 220,000); CHO-K1 CHOP-promoter luciferase, tunicamycin-induced, 15-18 h; inhibition, % at 10 µM;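 active means compounds that reduced the stress-induced luciferase reporter signal by more than about 70% of percent inhibition, limit read from the data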
WT yeast gro inh: growth inhibition of WT strain, primary screen, mitochondrial fusion inhibitor project, WT and mutant strains, chemical genetic; mitochondrial fusion phenotypic screen; actives 2.1% (n = 190,000); AID 1362, 2008; inhibition, % at 10 µM; in the data active means inhibition above about 58%; tested in S. cerevisiae
NR3A LBD binder: binders of NR3A ligand-binding domain, primary screen, biophysical, differential scanning fluorimetry, uHTS. actives 2.5% (n = 340,000). NR3A LBD differential scanning fluorimetry, Tm shift; 0% = protein alone, 100% = glycine-bound protein. Tm shift relative to glycine control, % at 25 µM. Glutamate receptor ionotropic, NMDA 3A (GRIN3A) ligand-binding domain. AID 1259313, 2017;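 active means melting temperature shift of at least 10% of the positive control shift, at one fixed dose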
MPTP inh: mitochondrial permeability transition pore inhibitors, primary screen, biochemical, isolated mouse mitochondria, absorbance; Ca2+ swelling absorbance, 30 min; inhibition, % at 10 µM; actives 1.4% (n = 360,000); AID 602449, 2012;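 active means inhibition of 50% or more, scaled per plate between neutral and stimulator controls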
Rh123 counter: fluorescence retest of MPTP screen hits in isolated mitochondria, single concentration; shares compounds with MPTP inh; membrane potential, Rhodamine 123 fluorescence; inhibition, % at 10 µM; actives 78% (n = 5,000); in the data active means inhibition above about 22%
MPTP abs DR: mitochondrial permeability transition pore inhibitors, dose response, biochemical, absorbance, uHTS hits; shares compounds with MPTP inh; actives 58% (n = 780); isolated mitochondria swelling; AID 651561, 2012; IC50, µM; in the data active means IC50 below about 20 µM
MPTP counter DR: fluorescent counter-screen in isolated mitochondria, dose response, counter-screen for MPTP inhibitor project, biochemical, fluorescence, uHTS hits; actives 49% (n = 780); IC50, µM; shares compounds with MPTP inh; isolated mitochondria counterscreen, fluorescence read-out; in the data active means IC50 below about 80 µM
Numbers stand for hits; n = inactive; x = not tested or not shown; + = active, no number. Only some compounds are listed: those with a hit (about 6.4% of all), similar ones and a draw of the others.

SMILES	TbMetRS inhib	EBV gp42 block	CHOP inhibitor	WT yeast gro inh	NR3A LBD binder	MPTP inh	Rh123 counter	others
O=C(CNc1ccc(C(F)(F)F)cc1)Nc1cccc(S(=O)(=O)N2CCCCC2)c1	n	x	x	x	x	66	90
CCOC(=O)N1CCN(S(=O)(=O)c2ccc(C(=O)N(CCCN(C)C)c3nc4c(C)c(C)ccc4s3)cc2)CC1	n	x	x	x	n	75.1	n	MPTP abs DR=5.55;MPTP counter DR=n
CC1CCCC(NC(=S)Nc2cccc(S(=O)(=O)N(C)C)c2)C1C (stereo not drawn)	n	n	n	n	n	73	92
CCc1ccc(-n2c(SCC(=O)Nc3ccc(C(=O)O)cc3)nnc2-c2ccncc2)cc1	x	n	n	x	n	x	x
CN(Cc1nc(Cc2ccccc2F)no1)CC1(N2CCOCC2)CCCCC1	n	n	n	n	n	n	x
O=C(NC1CCCC1)c1ccc(Cl)c(S(=O)(=O)N2CCOCC2)c1	n	x	x	x	n	n	x
Cc1cccc(C)c1NC(=O)C(c1ccccc1)n1c(=O)c(-c2ccco2)nc2ccccc21 (stereo not drawn)	n	x	x	x	x	n	x
CON(C)C(=O)CCN(C(=O)OC(C)(C)C)c1ccccc1	n	x	x	x	n	n	x
N#C/C(=C(/O)C(Cl)(Cl)Cl)c1nc2ccccc2[nH]1	n	n	n	x	n	75.5	81.3
CCCc1c(C(=O)N/N=C/c2ccncc2)nnn1-c1nonc1N	n	x	x	x	n	n	x
CC1CCCCN1S(=O)(=O)c1ccc(C(=O)Nc2ccccc2-c2nc3ccccc3[nH]2)cc1 (stereo not drawn)	n	n	n	n	30	74	75
O=C1[C@H]2[C@@H](c3ccccc3)N[C@]3(CCCN(Cc4ccco4)C3=O)[C@H]2C(=O)N1Cc1ccccc1	n	x	x	x	x	n	x
N#CC(C#N)=C(Nc1ccc(F)cc1)SCc1cccc(Br)c1	n	n	71	n	25	91	89
COc1ccc2nc(N/C(N)=N/C(=S)Nc3cccc(C)c3)nc(C)c2c1	n	n	n	n	n	n	x
CC(C)(C)Nc1c2ccccc2nc2ccccc12	n	x	x	x	n	n	x
COc1ccc(CC(=O)Nc2cccc(S(=O)(=O)N3CCCCCC3)c2)cc1OC	n	n	71	n	n	87	81
COc1ccc(Oc2c(C=O)c3ccccc3n2C)cc1	n	n	n	n	n	n	x
Nc1nonc1-n1nnc(C(=O)N/N=C/c2ccccn2)c1-c1ccccc1	n	x	x	x	n	n	x
C=CC[n+]1c(-c2ccc(OC)cc2)csc1NNC(=O)Nc1ccccc1	n	n	n	n	n	71	59
Oc1cc(Cl)cc(Cl)c1Cl	n	x	x	x	n	52	80
COc1cc2oc(=O)cc(-c3ccc(-c4ccc(C(F)(F)F)cc4)cc3)c2c(OC)c1OC	n	x	x	x	n	n	x
COc1ccc(CCCc2nc3ccccc3[nH]2)cc1	n	n	n	x	n	n	x
CCN(CC)CCOc1ccc(/C(=C(\Cl)c2ccccc2)c2ccccc2)cc1	n	x	x	x	n	104	n
O=C(CCCCCn1nnc2ccccc2c1=O)Nc1ccccc1Cl	n	x	x	x	n	n	x
C=C(C)C1CC=C(C)/C(=N/NC(=O)CCC(=O)Nc2ccccc2Cl)C1 (stereo not drawn)	n	x	x	x	n	n	x
SMILES	TbMetRS inhib	EBV gp42 block	CHOP inhibitor	WT yeast gro inh	NR3A LBD binder	MPTP inh	Rh123 counter	others
Cc1c(NC(=O)Nc2ccc(Cl)c(Cl)c2)c(=O)n(-c2ccccc2)n1C	n	n	n	n	n	90	90
Cc1nc2c(Br)cc(Br)cc2cc1O	n	n	81	n	24	99	97
Cc1ccc(C(C)C)cc1NC(=O)Nc1ccc([N+](=O)[O-])cc1	n	n	105.7	x	25.1	83.7	78.6
O=S(=O)(Nc1nc(-c2sccc2Cl)cs1)c1cc(Cl)ccc1Cl	n	n	n	n	14	78	51
N#Cc1c2n(c3c(-c4ccccc4)ncnc13)CCC2	n	n	n	n	n	n	x
Cc1ccc2cc(C(c3nnnn3Cc3ccccc3)N3CCc4ccccc43)c(=O)[nH]c2c1 (stereo not drawn)	n	n	n	n	n	n	x
c1csc(CCNc2ncnc3sc4c(c23)CCC4)c1	n	n	x	n	n	102	102
N/C(=N\OC(=O)CCCOc1ccccc1)c1ccc([N+](=O)[O-])cc1	n	n	n	n	n	n	x
COc1ccc(/C=C2\SC(N)=NC2=O)cc1Cl	n	x	x	x	n	n	x
CCOC(=O)[C@]12CCC=C1N(Cc1ccc3c(c1)OCO3)C(=O)[C@H](CC(=O)NCCCOC)C2	n	x	x	x	x	n	x
CCn1c(Cn2nnc(-c3ccccc3)n2)nnc1SCC(=O)Nc1cccc(C(C)=O)c1	n	n	n	n	n	n	x
CCN(CC)S(=O)(=O)c1cccc(NC(=O)CNc2cccc(S(=O)(=O)N3CCOCC3)c2)c1	n	x	x	x	n	72	97
CC(=O)c1c(-c2ccccc2)c2cc([N+](=O)[O-])ccc2[nH]c1=O	n	x	x	x	n	n	x
Cc1cccc(S(=O)(=O)Nc2nc3ccccc3nc2NCC2CCCO2)c1 (stereo not drawn)	n	n	n	x	n	n	x
CCN(c1cccc(C)c1)S(=O)(=O)c1cccc2nsnc12	n	n	n	n	n	n	x
O=C(NCCCN1CCOCC1)c1ccc(Sc2ccc(Br)cc2)c([N+](=O)[O-])c1	n	n	n	n	n	n	x
C/C(=N\N=C(c1ccccc1)c1ccccc1)c1ccco1	n	n	n	n	n	93	n
CC(C)(C)c1ccc(NC(=O)COC(=O)c2ccc(NS(=O)(=O)c3ccc(F)c(F)c3)cc2)cc1	n	n	n	n	30	60	60
OCCNCc1ccc(OCc2ccc(Cl)cc2Cl)cc1	n	n	n	75	n	94	n	MPTP abs DR=4.2;MPTP counter DR=n
N#C/C(=C/c1ccc(F)cc1)c1nc(CCN2C(=O)c3ccccc3C2=O)cs1	n	n	n	n	n	n	x
CC1=CC2(C)NC(=O)C(C)C12 (stereo not drawn)	n	x	x	x	x	n	x
CN1C(=S)SC(N(O)C(=O)Nc2ccc(Cl)c(Cl)c2)C1(C)C (stereo not drawn)	n	n	n	n	n	98	86
CNC(=O)c1[nH]cnc1C(=O)Nc1cccc(Cl)c1	n	x	x	x	n	n	x
CC(Oc1ccc(Cl)cc1Cl)C(=O)Nc1ccncc1 (stereo not drawn)	n	n	x	n	n	77	74
Cc1cccc(OC(=O)NCCOC(=O)N(O)c2ccc(Cl)cc2)c1	n	n	n	n	n	91	81
Cc1ccc2c(=O)cc(C(=O)NCCc3ccc(S(N)(=O)=O)cc3)oc2c1	n	x	x	x	n	n	x
